Measured values published in ChEMBL document CHEMBL3098013, “Novel pyrazole integrated 1,3,4-oxadiazoles: synthesis, characterization and antimicrobial evaluation” (2014).
Converted amounts (≈) assume the structure as drawn.

How the values were obtained:
Assay type in all cases: functional
Fusarium verticillioides [1] = assay: Antimicrobial activity against Fusarium moniliforme MTCC 156 after 48 hrs by microdilution method; conditions: MTCC 156, 48 h
Method in brief: (§1)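 The minimal inhibitory concentration was determined by dilution, alongside minimal bactericidal concentration for bacterial strains and minimal fungicidal concentration for fungal strains. Tests were run in six replicates, and the value is the mean of at least three determinations.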

Fusarium verticillioides [2] = assay: Antimicrobial activity against Fusarium moniliforme MTCC 156 at 50 ug/ml after 48 hrs by disc diffusion method; conditions: MTCC 156, 48 h, read-out: DIZ
Method in brief: (§2)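 Agar diffusion read-out is the diameter of the inhibition zone in mm. Each test was run in six replicates and reported as mean ± standard deviation, taken from at least three determinations.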

Klebsiella pneumoniae [3] = assay: Antimicrobial activity against Klebsiella pneumoniae MTCC 3384 after 24 hrs by microdilution method; conditions: MTCC 3384, 24 h; method in brief: as §1
Staphylococcus aureus [4] = assay: Antimicrobial activity against Staphylococcus aureus MTCC 96 at 100 ug/ml after 24 hrs by disc diffusion method; conditions: MTCC 96, 24 h, read-out: DIZ; method in brief: as §2
Fusarium oxysporum [5] = assay: Antimicrobial activity against Fusarium oxysporum MTCC 284 at 100 ug/ml after 48 hrs by disc diffusion method; conditions: MTCC 284, 48 h, read-out: DIZ; method in brief: as §2
Aspergillus flavus [6] = assay: Antimicrobial activity against Aspergillus flavus MTCC 873 at 50 ug/ml after 48 hrs by disc diffusion method; conditions: MTCC 873, 48 h, read-out: DIZ; method in brief: as §2
Fusarium oxysporum [7] = assay: Antimicrobial activity against Fusarium oxysporum MTCC 284 at 50 ug/ml after 48 hrs by disc diffusion method; conditions: MTCC 284, 48 h, read-out: DIZ; method in brief: as §2
Fusarium oxysporum [8] = assay: Antimicrobial activity against Fusarium oxysporum MTCC 284 after 48 hrs by microdilution method; conditions: MTCC 284, 48 h; method in brief: as §1
Escherichia coli [9] = assay: Antimicrobial activity against Escherichia coli MTCC 724 at 100 ug/ml after 24 hrs by disc diffusion method; conditions: MTCC 724, 24 h, read-out: DIZ; method in brief: as §2
Bacillus cereus [10] = assay: Antimicrobial activity against Bacillus cereus MTCC 8372 after 24 hrs by microdilution method; conditions: MTCC 8372, 24 h; method in brief: as §1
Aspergillus flavus [11] = assay: Antimicrobial activity against Aspergillus flavus MTCC 873 at 100 ug/ml after 48 hrs by disc diffusion method; conditions: MTCC 873, 48 h, read-out: DIZ; method in brief: as §2
Klebsiella pneumoniae [12] = assay: Antimicrobial activity against Klebsiella pneumoniae MTCC 3384 at 50 ug/ml after 24 hrs by disc diffusion method; conditions: MTCC 3384, 24 h, read-out: DIZ; method in brief: as §2
Aspergillus niger [13] = assay: Antimicrobial activity against Aspergillus niger MTCC 281 at 100 ug/ml after 48 hrs by disc diffusion method; conditions: MTCC 281, 48 h, read-out: DIZ; method in brief: as §2
Aspergillus flavus [14] = assay: Antimicrobial activity against Aspergillus flavus MTCC 873 after 48 hrs by microdilution method; conditions: MTCC 873, 48 h; method in brief: as §1
Staphylococcus aureus [15] = assay: Antimicrobial activity against Staphylococcus aureus MTCC 96 at 50 ug/ml after 24 hrs by disc diffusion method; conditions: MTCC 96, 24 h, read-out: DIZ; method in brief: as §2
Fusarium verticillioides [16] = assay: Antimicrobial activity against Fusarium moniliforme MTCC 156 at 100 ug/ml after 48 hrs by disc diffusion method; conditions: MTCC 156, 48 h, read-out: DIZ; method in brief: as §2
Klebsiella pneumoniae [17] = assay: Antimicrobial activity against Klebsiella pneumoniae MTCC 3384 at 100 ug/ml after 24 hrs by disc diffusion method; conditions: MTCC 3384, 24 h, read-out: DIZ; method in brief: as §2
Aspergillus niger [18] = assay: Antimicrobial activity against Aspergillus niger MTCC 281 at 50 ug/ml after 48 hrs by disc diffusion method; conditions: MTCC 281, 48 h, read-out: DIZ; method in brief: as §2
Bacillus cereus [19] = assay: Antimicrobial activity against Bacillus cereus MTCC 8372 at 100 ug/ml after 24 hrs by disc diffusion method; conditions: MTCC 8372, 24 h, read-out: DIZ; method in brief: as §2
Aspergillus niger [20] = assay: Antimicrobial activity against Aspergillus niger MTCC 281 after 48 hrs by microdilution method; conditions: MTCC 281, 48 h; method in brief: as §1
Escherichia coli [21] = assay: Antimicrobial activity against Escherichia coli MTCC 724 after 24 hrs by microdilution method; conditions: MTCC 724, 24 h; method in brief: as §1
Staphylococcus aureus [22] = assay: Antimicrobial activity against Staphylococcus aureus MTCC 96 after 24 hrs by microdilution method; conditions: MTCC 96, 24 h; method in brief: as §1
Escherichia coli [23] = assay: Antimicrobial activity against Escherichia coli MTCC 724 at 50 ug/ml after 24 hrs by disc diffusion method; conditions: MTCC 724, 24 h, read-out: DIZ; method in brief: as §2
Bacillus cereus [24] = assay: Antimicrobial activity against Bacillus cereus MTCC 8372 at 50 ug/ml after 24 hrs by disc diffusion method; conditions: MTCC 8372, 24 h, read-out: DIZ; method in brief: as §2

Compound | MFC (Fusarium verticillioides [1]) [µg/mL] | MIC (Fusarium verticillioides [1]) [µg/mL] | zone of inhibition at 50 µg/mL (Fusarium verticillioides [2]) [mm] | MBC (Klebsiella pneumoniae [3]) [µg/mL] | MIC (Klebsiella pneumoniae [3]) [µg/mL] | zone of inhibition at 100 µg/mL (Staphylococcus aureus [4]) [mm] | zone of inhibition at 100 µg/mL (Fusarium oxysporum [5]) [mm] | zone of inhibition at 50 µg/mL (Aspergillus flavus [6]) [mm] | zone of inhibition at 50 µg/mL (Fusarium oxysporum [7]) [mm] | MFC (Fusarium oxysporum [8]) [µg/mL] | MIC (Fusarium oxysporum [8]) [µg/mL] | zone of inhibition at 100 µg/mL (Escherichia coli [9]) [mm] | MBC (Bacillus cereus [10]) [µg/mL] | MIC (Bacillus cereus [10]) [µg/mL] | zone of inhibition at 100 µg/mL (Aspergillus flavus [11]) [mm] | zone of inhibition at 50 µg/mL (Klebsiella pneumoniae [12]) [mm] | zone of inhibition at 100 µg/mL (Aspergillus niger [13]) [mm] | MFC (Aspergillus flavus [14]) [µg/mL] | MIC (Aspergillus flavus [14]) [µg/mL] | zone of inhibition at 50 µg/mL (Staphylococcus aureus [15]) [mm] | further results
Cc1c(C(=O)O)c(-c2ccccc2)nn1-c1ccccc1 | 270 (≈ 970 µM) | 45 (≈ 162 µM) | 6 | 240 (≈ 862 µM) | 30 (≈ 108 µM) | 8 | 5 | 5 | 3 | 295 (≈ 1060 µM) | 55 (≈ 198 µM) | 8 | 250 (≈ 898 µM) | 30 (≈ 108 µM) | 8 | 4 | 6 | 300 (≈ 1080 µM) | 55 (≈ 198 µM) | 2 | zone of inhibition at 100 µg/mL (Fusarium verticillioides [16]): 5 mm; zone of inhibition at 100 µg/mL (Klebsiella pneumoniae [17]): 6 mm; zone of inhibition at 50 µg/mL (Aspergillus niger [18]): 4 mm; zone of inhibition at 100 µg/mL (Bacillus cereus [19]): 8 mm; MFC (Aspergillus niger [20]): 280 µg/mL (≈ 1010 µM); MIC (Aspergillus niger [20]): 50 µg/mL (≈ 180 µM); MBC (Escherichia coli [21]): 280 µg/mL (≈ 1010 µM); MIC (Escherichia coli [21]): 35 µg/mL (≈ 126 µM); MBC (Staphylococcus aureus [22]): 250 µg/mL (≈ 898 µM); MIC (Staphylococcus aureus [22]): 40 µg/mL (≈ 144 µM); zone of inhibition at 50 µg/mL (Escherichia coli [23]): 3 mm; zone of inhibition at 50 µg/mL (Bacillus cereus [24]): 4 mm
Cc1c(-c2nnc(-c3ccccc3)o2)c(-c2ccc(Cl)cc2)nn1-c1ccccc1 | 270 (≈ 654 µM) | 40 (≈ 96.9 µM) | 5 | 250 (≈ 606 µM) | 50 (≈ 121 µM) | 10 | 22 | 6 | 14 | 215 (≈ 521 µM) | 30 (≈ 72.7 µM) | 18 | 240 (≈ 581 µM) | 40 (≈ 96.9 µM) | 10 | 5 | 10 | 275 (≈ 666 µM) | 50 (≈ 121 µM) | 5 | zone of inhibition at 100 µg/mL (Fusarium verticillioides [16]): 8 mm; zone of inhibition at 100 µg/mL (Klebsiella pneumoniae [17]): 9 mm; zone of inhibition at 50 µg/mL (Aspergillus niger [18]): 8 mm; zone of inhibition at 100 µg/mL (Bacillus cereus [19]): 10 mm; MFC (Aspergillus niger [20]): 275 µg/mL (≈ 666 µM); MIC (Aspergillus niger [20]): 50 µg/mL (≈ 121 µM); MBC (Escherichia coli [21]): 250 µg/mL (≈ 606 µM); MIC (Escherichia coli [21]): 40 µg/mL (≈ 96.9 µM); MBC (Staphylococcus aureus [22]): 250 µg/mL (≈ 606 µM); MIC (Staphylococcus aureus [22]): 50 µg/mL (≈ 121 µM); zone of inhibition at 50 µg/mL (Escherichia coli [23]): 11 mm; zone of inhibition at 50 µg/mL (Bacillus cereus [24]): 6 mm
